Most compounds without a hit are left out; they make up all but 2.5% or so of the library.
NTR1 ag: agonists of human NTR1, primary screen, imaging, U2OS cells, beta-arrestin-GFP, high content | Neurotensin receptor type 1 (Homo sapiens), P30989 | NTR1-U2OS beta-arrestin-GFP spot imaging, agonist mode | activation, % at 20 µM | hit rate 0.17% among 330,000 | AID 493036, 2011;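 active = activation at or above 40% of the spot to cytoplasm intensity ratio, with at least 20 cells analyzed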;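 also: 0% = DMSO without peptide and 100% = 100 nM NTR1 peptide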
Target sequence (P30989 whole entry, looked up): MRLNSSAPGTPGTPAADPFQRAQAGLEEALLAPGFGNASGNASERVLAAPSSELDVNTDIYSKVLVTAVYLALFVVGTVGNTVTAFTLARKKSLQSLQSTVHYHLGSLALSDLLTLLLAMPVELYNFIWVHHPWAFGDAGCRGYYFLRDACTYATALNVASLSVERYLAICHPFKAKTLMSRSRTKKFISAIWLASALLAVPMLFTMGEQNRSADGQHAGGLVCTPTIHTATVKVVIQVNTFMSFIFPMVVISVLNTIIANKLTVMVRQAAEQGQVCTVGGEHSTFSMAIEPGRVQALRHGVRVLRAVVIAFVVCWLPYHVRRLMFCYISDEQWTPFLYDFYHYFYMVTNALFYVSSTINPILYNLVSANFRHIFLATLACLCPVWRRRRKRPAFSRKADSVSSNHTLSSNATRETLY
sPLA2-III inh: human group III sPLA2 inhibitors, primary screen, biochemical, QFRET, BODIPY PC-A2 liposome substrate. QFRET BODIPY PC-A2 liposome hydrolysis, fluorescence. inhibition, % at 12.2 µM. hit rate 0.56% among 370,000. AID 743126, 2013;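 active = inhibition above mean plus 3 SD of compounds lying within the high and low control bounds, cut at about 19% in these data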;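 also: 0% = median of test compound wells and 100% = no enzyme DMSO wells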
Bfl-1 A1 inh: caspase 3/7 activation in MEF A1-2A-BIM cells, primary screen, A1 inhibitor project, cell-based, luminescence, HTS. Caspase-Glo 3/7 luminescence, 3 h; percent of clofoctol response, vehicle zero. caspase activation, % (concentration not given with the values). hit rate 0.066% among 330,000. AID 2462, 2010;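 active = over half of replicate activation scores above 10%, or exactly half above 10 with the replicate mean above 10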
Granule exo inh: LAMP-1 surface exposure blockers, TALL-104 cells – cell-based, flow cytometry, MLPCN library, primary screen; TALL-104 LAMP-1 surface exposure; cells stimulated with thapsigargin and PMA; inhibition, % at 10 µM; hit rate 0.66% among 360,000;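 active = inhibition above about 55%, limit read from the data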
MC4R ag barr: MC4R agonists recruiting beta-arrestin, primary screen, cell-based, luminescence, agonist arm of biased-ligand search; Melanocortin receptor 4 (Homo sapiens), P32245; AID 540308, 2011; hit rate 0.98% among 360,000; activation, % at 8.9 µM; U2OS MC4R beta-arrestin complementation; percent of melanotan II response, DMSO zero;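 active = activation above a per-plate cutoff, the mean activation of sample wells on that plate plus 3 SD, cut at about 8% in these data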
MC4R antag cAMP: MC4R antagonists of cAMP signaling, primary screen, cell-based, TR-FRET, antagonist arm of biased-ligand search. hit rate 0.48% among 360,000. inhibition, % at 6.5 µM. Melanocortin receptor 4 (Homo sapiens), P32245. AID 540295, 2011. MC4R-expressing cells, MTII-stimulated cAMP, LANCE TR-FRET;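 active = inhibition above its plate's cutoff, the mean of tested wells on that plate plus 3 SD, cut at about 29% in these data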;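 also: 0% = Melanotan II alone and 100% = Melanotan II plus saturating MCL0020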
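system = U2OS cells with stable human MC4R expression | also added = Melanotan II challenge after compound preincubation | dosing = one concentration, 6.5 µM nominal | incubation = compound 30 min, challenge 1 h, detection 1 h | measured by = TR-FRET with Eu-cAMP and labeled anti-cAMP, 671 nm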
sPLA2 confirm: human group III sPLA2 inhibitors, confirmation, biochemical, QFRET, triplicate. shares compounds with sPLA2-III inh. recombinant hGIII-sPLA2, BODIPY PC-A2 QFRET fluorescence. inhibition, % at 12.2 µM. hit rate 34% among 2,000. AID 743280, 2014;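 active = mean inhibition across triplicates above the hit cutoff set in the earlier primary screen, cut at about 19% in these data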;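 also: 0% = enzyme with DMSO and 100% = DMSO wells lacking enzyme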
535nm interf: 535nm fluorescence optical interference, confirmation, artefact control for HGIII-sPLA2 inhibitor project, biochemical, QFRET; shares compounds with sPLA2-III inh; BODIPY FL product fluorescence interference; inhibition, % at 12.2 µM; hit rate 8.5% among 2,000; AID 743282, 2014;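 active = average inhibition above the solvent-only control mean plus 3 SD, cut at about 6% in these data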;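 also: 0% = DMSO with substrate plus product and 100% = DMSO with substrate alone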
535nm interf DR: 535nm fluorescence optical interference, dose response, artefact control for HGIII-sPLA2 inhibitor project, biochemical, QFRET | 240 tested, under 10 active | BODIPY FL product fluorescence interference, cell-free | IC50, µM | shares compounds with sPLA2-III inh;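 active = IC50 at or below 10 µM; inactive = IC50 above 10 µM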
Numbers without * were called inactive; nt = no result shown.

SMILES	NTR1 ag	sPLA2-III inh	Bfl-1 A1 inh	Granule exo inh	MC4R ag barr	MC4R antag cAMP	sPLA2 confirm	535nm interf	others
S=c1[nH]nc(-c2ccco2)n1-c1cccc2ccccc12	-4	21*	-1	-4	-1	3	25*	3
COc1ccc(C[C@H]2c3cc(O)c(OC)cc3CC[N+]2(C)[O-])cc1O (stereo partly specified)	2	-8	0	21	-2	-10	nt	nt
CCC[C@H]1[C@@H](NC(=O)c2ccc(N(C)C)cc2)CC[C@@]23CCCN2C(=O)CCC[C@@H]13	nt	4	nt	nt	nt	nt	nt	nt
CCC(=O)Nc1ccc(C(=O)NNC(=O)CCCCC(=O)NNC(=O)c2ccc(NC(=O)CC)cc2)cc1	nt	22*	nt	-2	1	4	2	-10
CCCCc1c(-c2ccccc2OC)ncn1Cc1ccc(OC)c(Cl)c1	nt	-4	nt	nt	nt	nt	nt	nt
COC(=O)c1cc(-c2ccc3ccccc3c2)c(=O)n2c1CCC2	nt	-9	nt	nt	nt	nt	nt	nt
Cc1ccc2cc(C#N)c(SCC(=O)N3CCCc4ccccc43)nc2c1C	4	20*	0	-2	-1	2	-3	-4
Cc1ccc(-c2nnc(SCC(=O)NNC(=S)Nc3ccccc3)n2C2CCCCC2)cc1	nt	28*	nt	nt	nt	nt	33*	-9	535nm interf DR=>122
CCOc1ccc(C2/C(=C(\O)c3ccc4c(c3)OCCO4)C(=O)C(=O)N2Cc2cccnc2)cc1OCC (stereo unspecified)	0	1	2	5	-1	-3	nt	nt
CC(Oc1ccccc1F)c1nnc(SCC(=O)NCc2ccc3c(c2)OCO3)o1 (stereo unspecified)	1	84*	0	-2	0	-7	-1	-5
CC1(C)CC(=O)C(Sc2ccccc2C(=O)O)=C(O)C1	2	23*	0	5	-1	0	3	-8
Oc1ccc(Nc2nc(-c3cccs3)cs2)cc1	0	23*	0	5	-2	0	23*	9.7*
COC(=O)[C@]12C[C@H](CC(=O)N3CCN(C(=O)c4ccco4)CC3)C(=O)N(Cc3ccco3)C1=C[C@H](COCc1ccccc1)O[C@@H]2C	nt	-1	nt	nt	nt	nt	nt	nt
Cc1nn(CC(=O)NCc2ccccc2)c(=O)c2ccccc12	0	3	0	-1	-1	5	nt	nt
O=C(NCCc1ccccc1)OCc1cn(Cc2ccc(F)cc2F)nn1	nt	1	nt	nt	nt	nt	nt	nt
CCCC(=O)NC(c1ccccc1Cl)c1ccc2cccnc2c1O (stereo unspecified)	3	30*	0	16	-2	4	26*	1
CCCCn1nnc(NC(=S)NC(=O)c2cccs2)n1	1	23*	-2	-1	-3	1	11	-5
S=C(N/N=C/c1cccs1)NC1CC2CCC1C2 (stereo unspecified)	10	28*	0	1	-3	-1	36*	3	535nm interf DR=>122
O=[N+]([O-])c1ccccc1N=Nc1ccc(O)cc1O	nt	7	nt	15	-3	-4	nt	nt
O=[N+]([O-])c1ccc(N2N=C(c3ccco3)CC2c2ccccc2)cc1 (stereo unspecified)	0	23*	-2	0	-3	-2	20*	9.3*
COc1ccc(CN(C)Cc2cc(=O)oc3cc(C)c(C(C)C)cc23)cc1OC	0	-12	-1	1	3	24	nt	nt
